Columns and labels:
[1] = tested on: P388; test: Growth Inhibition of P388/0 cell lines.; format: functional, cell-based; settings: Mus musculus
Outline: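 P388/0 murine leukemia cells seeded at 2 × 10^3 cells/well, exposed to serial dilutions for 3 days at 37 °C, 5% CO2. Alamar Blue then added and plates read after a further 4 h at 37 °C. IC50 taken from absorbance vs dilution factor plots.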

[2] = Half life in Cell media; format: ADME
[3] = tested on: M109; test: In vivo screening in M109 syngeneic solid mouse tumor model (i.v.); format: functional
Outline: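 Female balb/c mice (20-25 g) implanted subcutaneously in the left flank with about 1 × 10^6 M109 cells on day 0. Dosed intravenously at 3 mg/kg/dose (DNR content) on days 3 and 6; 6 per group with untreated controls. % T/C of median tumor volumes taken when control median reached ~2000 mm3.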

[4] = Half life in buffer at pH 7.4.; format: ADME
Outline: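 Conjugate dissolved at 5 mg/mL in 0.1 M pH 7.4 PBS and incubated at 37 °C for various periods. Analysed by HPLC with UV detection at 254 nm (DNR) or 280 nm (ara-C). Run in duplicate.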

[5] = Half life in Rat plasma; format: ADME
Outline: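 Conjugate dissolved in distilled water (20 mg/100 µL), then 900 µL rat plasma added. Aliquots incubated at 37 °C for various times, quenched with methanol-acetonitrile (1:1) and filtered. Remaining conjugate measured by HPLC with UV detection at 254 nm (DNR) or 280 nm (ara-C). Run in duplicate. t1/2 calculated from α phase.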

[6] = tested on: M109; test: In vivo screening in M109 syngeneic solid mouse tumor model (i.p.); format: functional
Outline: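 Female balb/c mice (20-25 g) implanted subcutaneously in the left flank with about 1 × 10^6 M109 cells on day 0. Dosed intraperitoneally at 3 mg/kg/dose (DNR content) on days 1 and 4; 6 per group with untreated controls. % T/C of median tumor volumes taken when control median reached ~2000 mm3.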

| Compound | IC50 [1] [nM] | half-life [2] [h] | half-life [4] [h] | half-life [5] [h] | T/C [3] [%] | T/C [6] [%] |
| --- | --- | --- | --- | --- | --- | --- |
| CCC(=O)NC(C)C(=O)Oc1c(C)ccc(C)c1C(C)(C)CC(=O)NC1CC(O[C@H]2C[C@](O)(C(C)=O)Cc3c(O)c4c(c(O)c32)C(=O)c2c(OC)cccc2C4=O)OC(C)C1O (stereo not given in full) | 389 | 36 | > 24 | 21 | 52.5 | 153.6 |
| CCC(=O)NC(C)C(=O)Oc1cc(C)cc(C)c1C(C)(C)CC(=O)NC1CC(O[C@H]2C[C@](O)(C(C)=O)Cc3c(O)c4c(c(O)c32)C(=O)c2c(OC)cccc2C4=O)OC(C)C1O (stereo not given in full) | 43 | 14 | > 24 | 1.9 | 92.5 | 62.8 |
| CCC(=O)NCCC(=O)Oc1c(C)ccc(C)c1C(C)(C)CC(=O)NC1CC(O[C@H]2C[C@](O)(C(C)=O)Cc3c(O)c4c(c(O)c32)C(=O)c2c(OC)cccc2C4=O)OC(C)C1O (stereo not given in full) | 411 | 94 | > 24 | 8 | 31.6 | 114.8 |

Second part, led by results:

| IC50 [1] [nM] | half-life [2] [h] | half-life [4] [h] | half-life [5] [h] | Compound | T/C [3] [%] | T/C [6] [%] |
| --- | --- | --- | --- | --- | --- | --- |
| 142 | 38 | > 24 | 1.1 | CCC(=O)NCCOCCOC(=O)Oc1cc(C)cc(C)c1C(C)(C)CC(=O)NC1CC(O[C@H]2C[C@](O)(C(C)=O)Cc3c(O)c4c(c(O)c32)C(=O)c2c(OC)cccc2C4=O)OC(C)C1O (stereo not given in full) | 118.4 | 57.1 |
| 203 | 80 | > 24 | 0.2 | CCC(=O)NCCC(=O)Oc1cc(C)cc(C)c1C(C)(C)CC(=O)NC1CC(O[C@H]2C[C@](O)(C(C)=O)Cc3c(O)c4c(c(O)c32)C(=O)c2c(OC)cccc2C4=O)OC(C)C1O (stereo not given in full) | 63.7 | 101.2 |

Reference: ChEMBL document CHEMBL1133092, “Drug delivery systems based on trimethyl lock lactonization: poly(ethylene glycol) prodrugs of amino-containing compounds” (J Med Chem, 2000)
